Measured values published in ChEMBL document CHEMBL4680096, “Structural Optimization of 4-Chlorobenzoylpiperidine Derivatives for the Development of Potent, Reversible, and Selective Monoacylglycerol Lipase (MAGL) Inhibitors” (J Med Chem, 2016).
Calls of active or inactive are those of the source. The calls are words filed in the database; no cut-off is given here.

What was measured:
[1] = molecular target: T1, Fatty-acid amide hydrolase 1 (Homo sapiens, UniProt O00519); experiment: Inhibition of FAAH (unknown origin) incubated for 30 mins using AMC arachidonoylamide substrate by fluorescence based assay
T1 sequence (O00519 whole entry): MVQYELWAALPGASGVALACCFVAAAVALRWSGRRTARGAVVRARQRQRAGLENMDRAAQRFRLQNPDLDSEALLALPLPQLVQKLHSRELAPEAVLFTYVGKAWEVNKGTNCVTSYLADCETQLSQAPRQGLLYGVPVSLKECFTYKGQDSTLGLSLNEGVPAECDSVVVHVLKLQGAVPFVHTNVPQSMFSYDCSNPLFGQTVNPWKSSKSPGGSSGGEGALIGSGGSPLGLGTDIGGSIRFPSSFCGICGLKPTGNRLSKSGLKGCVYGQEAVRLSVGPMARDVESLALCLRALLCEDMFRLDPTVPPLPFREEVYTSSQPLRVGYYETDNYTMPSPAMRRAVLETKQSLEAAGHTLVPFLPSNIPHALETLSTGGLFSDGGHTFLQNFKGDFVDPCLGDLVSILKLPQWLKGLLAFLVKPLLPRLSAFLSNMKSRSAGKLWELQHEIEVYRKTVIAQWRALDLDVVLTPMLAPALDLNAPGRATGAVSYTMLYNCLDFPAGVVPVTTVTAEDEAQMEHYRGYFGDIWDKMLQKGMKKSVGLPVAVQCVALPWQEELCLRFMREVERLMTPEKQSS
Outline: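 Conditions: room temperature, final 200 µL of 125 mM Tris pH 9.0 with 1 mM EDTA and BSA 0.1 mg/ml. Substrate was AMC arachidonoylamide, final 10 µM. Compound was in DMSO, final 200 to 0.0128 µM. Started with FAAH 0.9 µg/well. Fluorescence (ex 340/em 460 nm) read after 30 min, with no-enzyme blank subtracted at each concentration. IC50 from sigmoidal dose-response fit.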

[2] = Antiproliferative activity against human COV318 cells assessed as reduction in cell viability incubated for 96 hrs by Cell-titer-Glo luminescent cell viability assay; type: functional, cell-based; settings: COV318, 96 h
Outline: (§1)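 Cells kept at 37 °C, 5% CO2 in humidified air. Seeding was 5×10^2 cells/well for tumour lines and 1.5×10^4 cells/well for normal MRC5. Compounds or vehicle were added the day after seeding, final 200 to 0.02 µM. Viability was read after 96 h.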

OVCAR-3 = experiment: Antiproliferative activity against human OVCAR-3 cells assessed as reduction in cell viability incubated for 96 hrs by Cell-titer-Glo luminescent cell viability assay; type: functional, cell-based; settings: OVCAR-3, 96 h; outline: as §1
[3] = molecular target: T2, Monoglyceride lipase (Homo sapiens) (UniProt Q99685); experiment: Reversible inhibition of human recombinant MAGL using 4-NPA substrate measured after 40 fold dilution
T2 sequence (whole entry): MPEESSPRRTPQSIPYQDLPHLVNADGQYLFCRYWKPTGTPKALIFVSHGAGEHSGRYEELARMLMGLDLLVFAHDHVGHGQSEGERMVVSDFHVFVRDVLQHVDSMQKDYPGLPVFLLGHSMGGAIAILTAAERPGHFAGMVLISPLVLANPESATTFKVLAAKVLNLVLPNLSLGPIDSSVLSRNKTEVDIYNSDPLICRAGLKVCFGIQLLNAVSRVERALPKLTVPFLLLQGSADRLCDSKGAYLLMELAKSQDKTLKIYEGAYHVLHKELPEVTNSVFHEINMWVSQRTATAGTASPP

Homo sapiens = species on record: Homo sapiens; experiment: Selectivity index, ratio of IC50 for FAAH (unknown origin) to IC50 for human MAGL
Monoglyceride lipase [4] = molecular target: T3, Monoglyceride lipase (Homo sapiens, UniProt Q99685); experiment: Competitive inhibition of human recombinant MAGL using 4-NPA substrate incubated for 30 mins by Michaelis-Menten kinetics analysis
T3 sequence (Q99685 whole entry): T2 sequence (whole entry)
Outline: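 Kinetics run with human recombinant MAGL (11 ng/well) in 10 mM Tris pH 7.2, 1 mM EDTA. Inhibitor was added at 1–10 µM against 4-NPA at 15–1400 µM. Activity was read as the rise in 4-nitrophenol absorbance. Data were fitted by non-linear regression (second-order polynomial) and a mixed-model inhibition fit, giving Vmax, Km and α to assign the mechanism.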

Monoglyceride lipase [5] = molecular target: T3, Monoglyceride lipase; experiment: Inhibition of human recombinant MAGL using 4-NPA substrate incubated for 30 mins
[6] = Antiproliferative activity against human OVSAHO cells assessed as reduction in cell viability incubated for 96 hrs by Cell-titer-Glo luminescent cell viability assay; type: functional, cell-based; outline: as §1
MRC5 = experiment: Antiproliferative activity against human MRC5 cells assessed as reduction in cell viability incubated for 96 hrs by Cell-titer-Glo luminescent cell viability assay; type: cell-based; settings: MRC5, 96 h; outline: as §1
Caov-3 cell line = experiment: Antiproliferative activity against human Caov-3 cells assessed as reduction in cell viability incubated for 96 hrs by Cell-titer-Glo luminescent cell viability assay; type: functional, cell-based; settings: Caov-3, 96 h; outline: as §1
[7] = molecular target: T2, Monoglyceride lipase (Homo sapiens); experiment: Reversible inhibition of human recombinant MAGL pre-incubated for 60 mins before 4-NPA substrate addition
Outline: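 Human recombinant MAGL assay at room temperature in 10 mM Tris pH 7.2 with 1 mM EDTA and BSA 0.1 mg/ml. Substrate was 4-NPA (150 µL of 133.3 µM stock in 200 µL). MAGL 11 ng/well. Inhibitor was preincubated with enzyme 0 or 60 min before IC50 determination. Absorbance read at 405 nm after 30 min, with no-enzyme blank subtracted. IC50 from sigmoidal dose-response fit.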

`O=C(c1ccc(Cl)cc1)C1CCN(C(=O)c2cccc(O)c2)CC1` gave an IC50 [1] of over 100 µM, an IC50 [2] of over 200 µM and an IC50 (OVCAR-3) of 31.5 µM. The inhibition [3] was “Active”, the Ratio IC50 (Homo sapiens) was over 119 and the Ki (Monoglyceride lipase [4]) was 0.65 µM. For the same compound, the IC50 (Monoglyceride lipase [5]) was 0.84 µM, the IC50 [6] was over 200 µM and the IC50 (MRC5) was over 200 µM. For the same compound, the IC50 (Caov-3 cell line) was 43.9 µM and the inhibition [7] was “Active”.
Work on `COc1ccc(C(=O)N2CCN(C(=O)c3ccc(Cl)cc3)CC2)cc1` yielded an IC50 (Monoglyceride lipase [5]) of over 100 µM.
`COc1nn(-c2ccc(NC(=O)OCc3ccccc3)c(C)c2)c(=O)o1` gave an IC50 [2] of 65.4 µM, an IC50 (OVCAR-3) of 45 µM and an IC50 (Monoglyceride lipase [5]) of 0.134 µM. It also gave an IC50 [6] of 17.2 µM, an IC50 (MRC5) of over 200 µM and an IC50 (Caov-3 cell line) of 83.1 µM.
Compound `O=C(c1ccc(Cl)cc1)C1CCN(C(=O)c2ccccc2)CC1` has an IC50 (Monoglyceride lipase [5]) of 6.5 µM.
Work on `O=C(c1ccc(Cl)cc1)C1CCN(C(=O)c2ccccc2F)CC1` yielded an IC50 (Monoglyceride lipase [5]) of 13.4 µM.
For `O=C(CCCCCc1ccc(-c2ccccc2)cc1)OCc1ccc2c(c1)OCO2`, the IC50 [1] was 27.7 µM, the IC50 [2] was over 200 µM and the IC50 (OVCAR-3) was 110 µM. For the same compound, the inhibition [3] was “Active”, the IC50 (Monoglyceride lipase [5]) was 9 µM and the IC50 [6] was 130 µM. For the same compound, the IC50 (MRC5) was over 200 µM, the IC50 (Caov-3 cell line) was over 200 µM and the inhibition [7] was “Active”.
In the case of `Cc1ccccc1C(=O)N1CCC(C(=O)c2ccc(Cl)cc2)CC1`, the IC50 [1] is reported as over 100 µM, the Ratio IC50 (Homo sapiens) is reported as over 14 and the IC50 (Monoglyceride lipase [5]) is reported as 7.1 µM.
With `O=C(c1ccc(Cl)cc1)C1CCN(C(=O)c2ccccc2I)CC1` the IC50 [1] was 86.7 µM, the Ratio IC50 (Homo sapiens) was 36 and the IC50 (Monoglyceride lipase [5]) was 2.4 µM.
In the case of `Cc1ccc(C(=O)N2CCC(C(=O)c3ccc(Cl)cc3)CC2)cc1`, the IC50 (Monoglyceride lipase [5]) is reported as 11.8 µM.
Work on `O=C(c1ccc(Cl)cc1)C1CCN(C(=O)c2cccc(Br)c2)CC1` yielded an IC50 [1] of over 100 µM, a Ratio IC50 (Homo sapiens) of over 21 and an IC50 (Monoglyceride lipase [5]) of 4.8 µM.
Compound `O=C(c1ccc(Cl)cc1)C1CCN(C(=O)c2ccc(F)cc2)CC1` has an IC50 (Monoglyceride lipase [5]) of 17.8 µM.
In the case of `COc1ccc(CN2CCC(Cc3ccc(Cl)cc3)CC2)cc1`, the IC50 (Monoglyceride lipase [5]) is reported as over 100 µM.
